Drawing on ChEMBL document CHEMBL1145176, “Somatostatin receptor 1 selective analogues: 2. N(alpha)-Methylated scan” (J Med Chem, 2005), this text covers EC50 for one compound.

Values joined by “and” are separate entries in the source; they are usually repeats but may differ in a detail not shown here. Identical values can stand only once.

The subject of the assay is CHO-K1. Briefly: Concentration for inhibition of forskolin-stimulated cAMP accumulation in CCL39 cells. Format: functional, cell-based, Cricetulus griseus. In a few lines: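 CCL39 cells stably expressing human sst1, seeded in poly-D-lysine-coated 96-well plates at 2 × 10^4 cells/well, grown 24 h. Preincubated 30 min at 37 °C in medium with 0.5 mM IBMX, then 30 min at 37 °C with 0.5 mM IBMX, 7.5 µM forskolin and varying peptide concentrations. Lysed; cAMP measured by scintillation proximity assay. Three independent experiments in triplicate; EC50 from concentration-response curves.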
(In general: Cyclic AMP is a second messenger, typically raised through Gs and lowered through Gi signalling.)

One may read the EC50 as the concentration giving half of the maximal effect. Read a high EC50 as lower potency in that assay. Consider `CSCC[C@H](NC(=O)[C@H](C)NC(=O)[C@@H]1CCCN1C(=O)[C@H](CC(N)=O)NC(=O)[C@H](CO)NC(=O)[C@H](CC(N)=O)NC(=O)[C@H](C)NC(=O)[C@@H](N)CO)C(=O)N[C@@H](C)C(=O)N1CCC[C@H]1C(=O)N[C@@H](CCCNC(=N)N)C(=O)N[C@@H](CCC(=O)O)C(=O)N[C@@H](CCCNC(=N)N)C(=O)N[C@@H](CCCCN)C(=O)N[C@@H](C)C(=O)NCC(=O)N[C@H]1CSSC[C@@H](C(=O)O)NC(=O)[C@H](CO)NC(=O)[C@H]([C@@H](C)O)NC(=O)[C@H](Cc2ccccc2)NC(=O)[C@H]([C@@H](C)O)NC(=O)[C@H](CCCCN)NC(=O)[C@H](Cc2c[nH]c3ccccc23)NC(=O)[C@H](Cc2ccccc2)NC(=O)[C@H](Cc2ccccc2)NC(=O)[C@H](CC(N)=O)NC(=O)[C@H](CCCCN)NC1=O`, for which the EC50 was 0.18 nM and 0.77 nM.
